Published values collected from several papers.
Compare with care: the assays were run in different laboratories.
Target: Receptor tyrosine-protein kinase erbB-4 (ERBB4, Homo sapiens, UniProt Q15303)

Compound | observed | mode | technique | concentration | endpoint | result
C#Cc1cc(-c2cc(Nc3nc(N[C@@H](C)c4ccc(F)cn4)ncc3Cl)n[nH]2)ccc1C=O | enzyme activity | inhibitor |  | 0.2 µM | inhibition | 54.3%
N#Cc1ccc(NC(=O)Nc2ccccc2)cc1 | cell-free assay |  | competition with immobilised ligand | 25 µM | remaining binding | 100%
C1=C/COCc2cc(ccc2OCCN2CCCC2)Nc2nccc(n2)-c2cccc(c2)COC/1 | binding |  |  | 0.1 µM | remaining binding | 88%
COc1ccc2oc(-c3ccc4nc(N)oc4c3)c/c(=N\c3ccccc3NC(=O)CCN)c2c1 | binding |  |  | 1 µM | remaining binding | 109%
Cc1ccc(NC(=O)c2ccnc(C(F)(F)F)c2)cc1-c1cc(OCCO)nc(N2CCOCC2)c1 | binding |  | competition with immobilised ligand | 1 µM | remaining binding | 99%
COc1c(Cl)cccc1Nc1c(-c2ccncc2OC[C@@H]2COCCO2)[nH]c2c1C(=O)NCC2 | enzyme activity | inhibitor | radiometric | 1 µM | inhibition | > 80%
CC#CC(=O)N1CCC[C@H]1c1nc(-c2ccc(C(=O)Nc3ccccn3)cc2)c2c(N)nccn12 | enzyme activity | inhibitor |  | 1 µM | inhibition | 96%
CN1CCN(C(=O)c2ccc(NC(=O)Nc3ccc(N(C)c4ccnc(Nc5ccc(CS(C)(=O)=O)cc5)n4)cc3)cc2)CC1 | binding |  | competition with immobilised ligand | 1 µM | remaining binding | 77%
C=CC(=O)N1CCC[C@@H](n2nc(-c3ccc(Oc4ccccc4)cc3)c3c(N)ncnc32)C1 | enzyme activity | inhibitor |  | 1 µM | inhibition | 100%
CCCCC(=O)Nc1ccc(-c2ccc3ncn(CCC)c(=O)c3c2)cn1 | binding |  | competition with immobilised ligand | 0.5 µM | remaining binding | 100%
C#Cc1cnc(Nc2ccnc(CO)c2)nc1Nc1ccccc1S(C)(=O)=NC#N (centres unmarked) | cell-free assay |  |  | 1 µM | remaining signal | 86%
